In the library only some 2.6% were active in any assay of this set; here they are far more common.
SENP1 FRET inh = SENP1 (human) catalytic domain inhibition; Q9P0U3; recombinant SENP1 catalytic domain, CyPet-SUMO1-YPet FRET cleavage; inhibition, % at 10 µM; 360,000 tested, 0.21% active; AID 624204;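 active = inhibition at least 30% at 10 µM, raw YFP signal under a set limit, fluorescence ratio 0.5 to 1.5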
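material = recombinant human SENP1 catalytic domain, His6-tagged | quantity = 20 pM enzyme | reagent = 25 nM SUMO1 FRET substrate | compound dosing = 10 µM single point, 0.5% DMSO | timing = 50 min enzyme reaction, room temperature, light-protected | detection = FRET, CFP and YFP emission | control set = no-enzyme low, enzyme-DMSO high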
SENP8 block-1 = SENP8 (human) protease inhibition. 360,000 tested, 0.64% active. inhibition, % at 20 µM. Q96LD8. AID 602440. recombinant SENP8, Nedd8 substrate fluorescence; in the data active = inhibition mostly above about 40%, no sharp cut-off; inactive = mostly below about 27%
Platelet DG rel = modulates dense granule release in human platelets; AID 1663; 300,000 tested, 0.22% active; human platelet-rich plasma, SFLLRN dense granule ATP release, luminescence; inhibition, %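 (compounds screened at 7.5 µM in platelet-rich plasma)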;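 active = mean replicate score, as percent of positive control, at or above 50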
SENP8 block-2 = blocks the human protease SENP8. 330,000 tested, 1.2% active. inhibition, % at 10 µM. Q96LD8. AID 2540. purified SENP8, Z-RLRGG-aminoluciferin cleavage, luminescence; in the data active = inhibition above about 50%
SENP7 inh = SENP7 protease inhibition; recombinant SENP7, Z-RLRGG-aminoluciferin luminescence, 40 min; inhibition, % at 5 µM; 330,000 tested, 1.5% active;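 active = inhibition above about 50% at the single test dose, limit read from the data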
Target sequence (Q9BQF6 706-1050 limits assumed): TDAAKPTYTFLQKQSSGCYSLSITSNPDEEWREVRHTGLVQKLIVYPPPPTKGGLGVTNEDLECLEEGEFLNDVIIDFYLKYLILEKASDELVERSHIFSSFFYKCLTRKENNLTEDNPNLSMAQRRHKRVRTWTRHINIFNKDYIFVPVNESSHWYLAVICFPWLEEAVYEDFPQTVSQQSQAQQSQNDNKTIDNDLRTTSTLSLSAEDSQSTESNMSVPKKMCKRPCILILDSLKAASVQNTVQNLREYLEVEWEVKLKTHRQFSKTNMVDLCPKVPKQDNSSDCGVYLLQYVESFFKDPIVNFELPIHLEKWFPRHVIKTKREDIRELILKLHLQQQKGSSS
SENP6 inh = blocks the human protease SENP6 | Recombinant SENP6 catalytic domain, aminoluciferin luminescence | 330,000 tested, 1.8% active | Q9GZR1 | inhibition, % at 10 µM | AID 2599;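 active = inhibition above about 50% at the single tested dose, limit read from the data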
SENP8 confirm = confirmation of human SENP8 protease inhibitors; shares compounds with SENP7 inh; Recombinant SENP8, Z-RLRGG-aminoluciferin luminescence, 60 min; inhibition, % at 12.5 µM; 6,200 tested, 40% active;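 active = mean inhibition across replicates above about 50%, limit read from the data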
SENP6 conf = confirmation of human SENP6 protease inhibitors; 6,200 tested, 58% active; inhibition, % at 12.5 µM; shares compounds with SENP7 inh; recombinant SENP6, Z-RLRGG-aminoluciferin luminescence
SENP7 conf = human SENP7 inhibition, confirmed; 6,200 tested, 69% active; inhibition, % at 12.5 µM; recombinant SENP7, Z-RLRGG-aminoluciferin luminescence, 40 min; shares compounds with SENP7 inh
Casp3 select = caspase-3 inhibition (SENP selectivity assay); shares compounds with SENP7 inh; purified caspase-3, Z-DEVD-aminoluciferin luminescence, 60 min; inhibition, % at 12.5 µM; 6,200 tested, 60% active; AID 488918;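 active = mean inhibition above about 50%, limit read from the data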
Target sequence (P42574 28-227 limits assumed): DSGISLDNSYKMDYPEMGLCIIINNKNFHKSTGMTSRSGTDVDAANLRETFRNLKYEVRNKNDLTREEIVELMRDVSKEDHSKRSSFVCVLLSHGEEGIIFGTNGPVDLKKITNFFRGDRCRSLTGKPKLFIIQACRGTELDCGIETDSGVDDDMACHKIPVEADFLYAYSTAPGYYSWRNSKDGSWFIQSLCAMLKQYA
SENP luc ctr = interferes with luciferase luminescence in SENP counter-screen | shares compounds with SENP7 inh | inhibition, % at 12.5 µM | 6,200 tested, 39% active | Pre-incubated SENP8/Z-RLRGG-aminoluciferin, luciferase luminescence interference;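 active = mean inhibition above about 50% when retested at one dose, limit read from the data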
Each line names hits and unclear results; the compound was inactive in the other large screens (follow-up assays come after a bar, where shown).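 The calls were made as follows, unless noted: active = mean inhibition above about 50% in the one-dose retest (limit read from the data); inactive = the rest.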

Cc1ccc(OCc2nc(-c3ccccn3)no2)c(Br)c1	SENP8 block-2 90.0, SENP7 inh 96.2, SENP6 inh 81.9 | SENP8 confirm inactive | SENP6 conf 96.0 | SENP7 conf 101.9 | Casp3 select 91.2 | SENP luc ctr 93.0
N#C/C(C(N)=O)=c1/ccc2c(c1)N1C3=C(CCCC3)CC3CCCCC31N=2 (centres undefined)	none (no result: SENP1 FRET inh, SENP8 block-1)
O=C1N=C(N2C=CC(=C3C=CNC=C3)C=C2)/C(=C/N=NC(=O)c2ccccc2)S1	none
O=c1oc2ccccc2cc1-c1cn2cccnc2n1	SENP6 inh 58.5 | SENP8 confirm inactive | SENP6 conf inactive | SENP7 conf 82.2 | Casp3 select 81.7 | SENP luc ctr inactive
O=C(c1ccc(F)cc1)c1cc2ccc(O)cc2oc1=O	Platelet DG rel 73, SENP8 block-2 97, SENP7 inh 99, SENP6 inh 97 | SENP8 confirm 99 | SENP6 conf 100 | SENP7 conf 103 | Casp3 select 98 | SENP luc ctr 98
COc1cccc(CN(C(=O)c2cccs2)C2CCS(=O)(=O)C2)c1 (centres undefined)	none
CCOc1ccccc1-n1c(SC(C)C(=O)NCC2CCCO2)nc2ccccc2c1=O (centres undefined)	none (no result: Platelet DG rel)
CCOC(=O)c1sc(Nc2ccc(Br)cc2)nc1C	none
COc1ccc(C2=CCN3CCCCC3C2)c(-c2ccc(OC)c(OC)c2)c1 (centres undefined)	none (no result: Platelet DG rel)
CCOc1cc(C2NN=C(c3ccccc3)S2)ccc1OCc1ccc(F)cc1 (centres undefined)	SENP8 block-2 50, SENP6 inh 83 | SENP8 confirm inactive | SENP6 conf 72 | SENP7 conf 94 | Casp3 select 75 | SENP luc ctr 70
CCn1c(O)c(C=Nc2ccccc2)sc1=S	SENP8 block-2 68.8, SENP7 inh 69.7, SENP6 inh 80.8 (no result: SENP1 FRET inh, SENP8 block-1) | SENP8 confirm inactive | SENP6 conf 50.9 | SENP7 conf 95.5 | Casp3 select 60.9 | SENP luc ctr inactive
C[C@H](NC(=O)OC(C)(C)C)C(=O)NCC1CCC(C(=O)N[C@@H](Cc2ccccc2)C(=O)O)CC1 (some centres undefined)	none
COC(=O)c1cc(/C=C/c2ccccc2)[nH]n1	SENP6 inh 52 | SENP8 confirm inactive | SENP6 conf inactive | SENP7 conf 82 | Casp3 select 64 | SENP luc ctr inactive
CCc1noc(C)c1C(=O)Nc1nc2c(F)cc(F)cc2s1	SENP8 block-2 82.9, SENP7 inh 73.1, SENP6 inh 89.7 (no result: Platelet DG rel) | SENP8 confirm 51.8 | SENP6 conf 85.5 | SENP7 conf 97.9 | Casp3 select 86.9 | SENP luc ctr 50.6
Cc1cc(C)n(-c2ccc(C(=O)OCC(=O)Nc3cc(S(C)(=O)=O)ccc3Cl)cc2)n1	none (no result: Platelet DG rel)
COc1cccc(C(=O)Nc2ccc(F)cc2F)c1	none
NC(=O)c1ccc(-c2ncc(-c3ccccc3)o2)cc1	SENP7 inh 52.1 | SENP8 confirm inactive | SENP6 conf 52.0 | SENP7 conf 59.4 | Casp3 select inactive | SENP luc ctr inactive
O=C(Nc1sc2c(c1C(=O)O)CCCCC2)c1ccccc1F	SENP8 block-2 94.2, SENP7 inh 86.0, SENP6 inh 95.7 | SENP8 confirm 96.7 | SENP6 conf 97.8 | SENP7 conf 101.6 | Casp3 select 94.9 | SENP luc ctr 79.5
CCN(C(=S)NC(=O)c1ccco1)c1cccc2ccccc12	SENP6 inh 70.4 (no result: Platelet DG rel) | SENP8 confirm inactive | SENP6 conf inactive | SENP7 conf inactive | Casp3 select inactive | SENP luc ctr inactive
CCN1C(=O)/C(=C/C=C2/Sc3ccccc3N2CCO)SC1=S	none
N#Cc1c(/N=C/c2ccco2)sc2c1CCC2	none
O=C(Nc1sc2c(c1C(=O)O)CCCCC2)c1ccco1	SENP8 block-2 93, SENP7 inh 88, SENP6 inh 97 | SENP8 confirm 96 | SENP6 conf 97 | SENP7 conf 101 | Casp3 select 96 | SENP luc ctr 95
COc1cccc(CN(C)C(=O)c2cc(-c3cccs3)nc3ccccc23)c1	none
O=c1c2c(nc3cc(-c4ccccc4)[nH]n13)CCC2	SENP6 inh 57 | SENP8 confirm inactive | SENP6 conf inactive | SENP7 conf inactive | Casp3 select inactive | SENP luc ctr inactive
O=C(O)COc1ccc(/C=C/c2nc(-c3ccccc3O)n[nH]2)cc1	SENP8 block-2 67.0, SENP7 inh 69.1, SENP6 inh 86.9 | SENP8 confirm 84.2 | SENP6 conf 81.5 | SENP7 conf 95.8 | Casp3 select 71.3 | SENP luc ctr 82.8
COC(=O)/N=C(/Cc1ccc(OC)cc1)c1ccc(OC)cc1	SENP8 block-2 92, SENP7 inh 94, SENP6 inh 96 | SENP8 confirm 97 | SENP6 conf 97 | SENP7 conf 102 | Casp3 select 96 | SENP luc ctr 90
O=C(N/N=C/c1ccc(OC(=O)c2ccccc2Br)cc1)c1ccccn1	SENP7 inh 71.4 | SENP8 confirm inactive | SENP6 conf inactive | SENP7 conf inactive | Casp3 select inactive | SENP luc ctr inactive
O=C(CCCN1C(=O)/C(=C/c2ccccc2Cl)SC1=S)N1CCCC1	SENP8 block-2 84.0, SENP7 inh 68.3, SENP6 inh 73.8 | SENP8 confirm 84.6 | SENP6 conf 84.0 | SENP7 conf 87.7 | Casp3 select 61.3 | SENP luc ctr inactive
CSc1ncnc2c1ncn2CCCN(C)Cc1ccco1	none (no result: Platelet DG rel, SENP8 block-2, SENP7 inh, SENP6 inh)
O=C(Nc1nnc(Cc2ccc(F)cc2)s1)Nc1ccccc1F	none
Cc1ccc(C(=O)NC2CCc3ccccc3C2=O)cc1 (centres undefined)	none

High-throughput results deposited in PubChem by several laboratories.
